Data on twelve compounds can be found in ChEMBL document CHEMBL1250476, “Synthesis and antifungal evaluation of novel triazole derivatives as inhibitors of cytochrome P450 14alpha-demethylase” (2010).

What all share (format): functional
Experiment [1] deals with Candida albicans. Briefly: Antifungal activity against Candida albicans SC5314 after 24 hrs by micro-broth dilution method. The note with it: SC5314, 24 h. In a few lines:
(§1)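 Broth microdilution per NCCLS on Candida albicans. Compounds were dissolved in DMSO, serially diluted in growth medium, inoculated and incubated at 35 °C. Growth was read at 24 h, and MIC80 was taken as the first well with about 80% growth reduction relative to the drug-free control. Values are the mean of three replicates.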
In general terms: Broth dilution looks for growth in wells or tubes with falling amounts of substance.

Experiment [2] deals with Candida albicans. Put plainly: Antifungal activity against Candida albicans Y0109 after 24 hrs by micro-broth dilution method. The note with it: Y0109, 24 h. A digest of the protocol: as §1
Another experiment deals with Cryptococcus neoformans. Briefly: Antifungal activity against Cryptococcus neoformans after 72 hrs by micro-broth dilution method. A digest of the protocol:
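Cryptococcus neoformans tested by NCCLS micro-broth dilution. Compounds were dissolved in DMSO, serially diluted in medium, inoculated and incubated at 35 °C. MIC80 was read at 72 h as the first well showing approximately 80% growth reduction compared with the drug-free well. Values are the mean of three replicate tests.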

A further experiment has as its system Candida parapsilosis. Put plainly: Antifungal activity against Candida parapsilosis by micro-broth dilution method. The note with it: Lodderomyces parapsilosis. A digest of the protocol: (§2)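 MIC80 by broth microdilution in 96-well format following NCCLS. Compounds were dissolved in DMSO, serially diluted in growth medium, inoculated and incubated at 35 °C. The endpoint was the first well with about 80% growth reduction versus the drug-free well. Values are means of three replicate tests.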

A further experiment has as its system Candida tropicalis. Put plainly: Antifungal activity against Candida tropicalis by micro-broth dilution method. In a few lines: as §2
A further experiment relates to Trichophyton rubrum. Put plainly: Antifungal activity against Trichophyton rubrum by micro-broth dilution method. In a few lines: as §2
The test system of a further experiment is Kluyveromyces marxianus. Briefly: Antifungal activity against Candida kefyr by micro-broth dilution method. A digest of the protocol: as §2
For the next experiment, the system named is Aspergillus fumigatus. Briefly: Antifungal activity against Aspergillus fumigatus by micro-broth dilution method. In a few lines: as §2

In brackets after ≈: the same amount, converted by molar mass.

For the compound `CCCCCCCCCCCCCCCCn1cc(CN(CC(O)(Cn2cncn2)c2ccc(F)cc2F)C(C)C)nn1` (stereo unspecified), the MIC is less than 0.125 µg/mL against Candida albicans [1]; 0.0625 µg/mL (≈ 0.104 µM) with Candida albicans [2]; 2 µg/mL (≈ 3.32 µM) against Cryptococcus neoformans; 0.5 µg/mL (≈ 0.831 µM) against Candida parapsilosis; less than 0.125 µg/mL in the experiment on Candida tropicalis; 0.25 µg/mL (≈ 0.415 µM) in the experiment with Trichophyton rubrum. Moreover, the figures for the MIC in the experiment on Kluyveromyces marxianus and against Aspergillus fumigatus were 0.25 µg/mL (≈ 0.415 µM) and more than 64 µg/mL, respectively.

`CC(C)N(Cc1cn(Cc2ccccc2[N+](=O)[O-])nn1)CC(O)(Cn1cncn1)c1ccc(F)cc1F` (stereo unspecified): the MIC is less than 0.125 µg/mL in the experiment with Candida albicans [1]; 0.0625 µg/mL (≈ 0.122 µM) in the experiment on Candida albicans [2]; 32 µg/mL (≈ 62.4 µM) with Cryptococcus neoformans; 8 µg/mL (≈ 15.6 µM) in the experiment on Candida parapsilosis; 2 µg/mL (≈ 3.9 µM) against Candida tropicalis; 1 µg/mL (≈ 1.95 µM) against Trichophyton rubrum. The MIC in the experiment on Kluyveromyces marxianus is 0.0625 µg/mL (≈ 0.122 µM); in the experiment on Aspergillus fumigatus, more than 64 µg/mL.

`CC(C)N(Cc1cn(Cc2cccc([N+](=O)[O-])c2)nn1)CC(O)(Cn1cncn1)c1ccc(F)cc1F` (stereo unspecified): the MIC is less than 0.125 µg/mL against Candida albicans [1]; 0.0625 µg/mL (≈ 0.122 µM) against Candida albicans [2]; 32 µg/mL (≈ 62.4 µM) in the experiment with Cryptococcus neoformans; 2 µg/mL (≈ 3.9 µM) in the experiment with Candida parapsilosis; 4 µg/mL (≈ 7.8 µM) with Candida tropicalis; 1 µg/mL (≈ 1.95 µM) against Trichophyton rubrum. In addition, the MIC in the experiment on Kluyveromyces marxianus is 0.25 µg/mL (≈ 0.488 µM); against Aspergillus fumigatus, more than 64 µg/mL.

Take `CC(C)N(Cc1cn(Cc2ccc([N+](=O)[O-])cc2)nn1)CC(O)(Cn1cncn1)c1ccc(F)cc1F` (stereo unspecified): the MIC against Candida albicans [1] is less than 0.125 µg/mL; against Candida albicans [2], 0.0039 µg/mL (≈ 0.00761 µM); against Cryptococcus neoformans it was 16 µg/mL (≈ 31.2 µM); in the experiment on Candida parapsilosis it was 4 µg/mL (≈ 7.8 µM); in the experiment with Candida tropicalis, 1 µg/mL (≈ 1.95 µM); with Trichophyton rubrum, 2 µg/mL (≈ 3.9 µM). The MIC in the experiment on Kluyveromyces marxianus was 0.25 µg/mL (≈ 0.488 µM); in the experiment with Aspergillus fumigatus, more than 64 µg/mL.

Regarding `CC(C)N(Cc1cn(Cc2ccccc2C#N)nn1)CC(O)(Cn1cncn1)c1ccc(F)cc1F` (stereo unspecified), the MIC stood at 0.25 µg/mL (≈ 0.508 µM) against Candida albicans [1]; 0.0156 µg/mL (≈ 0.0317 µM) in the experiment on Candida albicans [2]; 64 µg/mL (≈ 130 µM) against Cryptococcus neoformans; 8 µg/mL (≈ 16.2 µM) against Candida parapsilosis; 1 µg/mL (≈ 2.03 µM) against Candida tropicalis; 2 µg/mL (≈ 4.06 µM) in the experiment with Trichophyton rubrum. The MIC against Kluyveromyces marxianus was 1 µg/mL (≈ 2.03 µM); with Aspergillus fumigatus, more than 64 µg/mL.

With `CC(C)N(Cc1cn(Cc2cccc(C#N)c2)nn1)CC(O)(Cn1cncn1)c1ccc(F)cc1F` (stereo unspecified), the MIC was less than 0.125 µg/mL in the experiment on Candida albicans [1]; 0.0625 µg/mL (≈ 0.127 µM) against Candida albicans [2]; 64 µg/mL (≈ 130 µM) in the experiment on Cryptococcus neoformans; 16 µg/mL (≈ 32.5 µM) against Candida parapsilosis; 16 µg/mL (≈ 32.5 µM) against Candida tropicalis; 16 µg/mL (≈ 32.5 µM) with Trichophyton rubrum. Further, the MIC against Kluyveromyces marxianus is 0.25 µg/mL (≈ 0.508 µM); against Aspergillus fumigatus, more than 64 µg/mL.

`CC(C)N(Cc1cn(Cc2ccc(C#N)cc2)nn1)CC(O)(Cn1cncn1)c1ccc(F)cc1F` (stereo unspecified): the MIC in the experiment on Candida albicans [1] was 1 µg/mL (≈ 2.03 µM); in the experiment on Candida albicans [2] it was 0.0156 µg/mL (≈ 0.0317 µM); against Cryptococcus neoformans it was 16 µg/mL (≈ 32.5 µM); against Candida parapsilosis it was 0.5 µg/mL (≈ 1.02 µM); in the experiment on Candida tropicalis it was less than 0.125 µg/mL; with Trichophyton rubrum, less than 0.125 µg/mL. In addition, the MIC in the experiment on Kluyveromyces marxianus was 0.25 µg/mL (≈ 0.508 µM); against Aspergillus fumigatus it was more than 64 µg/mL.

Turning to `CC(C)N(Cc1cn(Cc2ccccc2)nn1)CC(O)(Cn1cncn1)c1ccc(F)cc1F` (stereo unspecified), the MIC is less than 0.125 µg/mL in the experiment on Candida albicans [1]; 0.0039 µg/mL (≈ 0.00834 µM) against Candida albicans [2]; 8 µg/mL (≈ 17.1 µM) against Cryptococcus neoformans; 0.25 µg/mL (≈ 0.535 µM) against Candida parapsilosis; less than 0.125 µg/mL in the experiment on Candida tropicalis; less than 0.125 µg/mL against Trichophyton rubrum. Further, the MIC with Kluyveromyces marxianus worked out at 0.0625 µg/mL (≈ 0.134 µM); in the experiment on Aspergillus fumigatus, 64 µg/mL (≈ 137 µM).

In the case of `CC(C)N(Cc1cn(Cc2ccc(Cl)cc2Cl)nn1)CC(O)(Cn1cncn1)c1ccc(F)cc1F` (stereo unspecified), the MIC stood at 4 µg/mL (≈ 7.46 µM) in the experiment on Candida albicans [1]; 0.0156 µg/mL (≈ 0.0291 µM) against Candida albicans [2]; 8 µg/mL (≈ 14.9 µM) with Cryptococcus neoformans; 0.5 µg/mL (≈ 0.932 µM) against Candida parapsilosis; 0.25 µg/mL (≈ 0.466 µM) in the experiment on Candida tropicalis; 0.25 µg/mL (≈ 0.466 µM) against Trichophyton rubrum. In addition, the MIC is 0.25 µg/mL (≈ 0.466 µM) with Kluyveromyces marxianus and more than 64 µg/mL in the experiment on Aspergillus fumigatus.

On to `CC(C)N(Cc1cn(Cc2c(Cl)cccc2Cl)nn1)CC(O)(Cn1cncn1)c1ccc(F)cc1F` (stereo unspecified), for which the MIC is 0.0039 µg/mL (≈ 0.00727 µM) in the experiment on Candida albicans [1]; less than 0.125 µg/mL in the experiment on Candida albicans [2]; 0.0625 µg/mL (≈ 0.117 µM) against Cryptococcus neoformans; 0.0625 µg/mL (≈ 0.117 µM) in the experiment with Candida parapsilosis; 0.0156 µg/mL (≈ 0.0291 µM) in the experiment with Candida tropicalis; 0.0156 µg/mL (≈ 0.0291 µM) in the experiment with Trichophyton rubrum. The MIC was 0.0156 µg/mL (≈ 0.0291 µM) in the experiment with Kluyveromyces marxianus and more than 64 µg/mL in the experiment with Aspergillus fumigatus.

In the case of `CC(C)N(Cc1cn(Cc2ccc(C(C)(C)C)cc2)nn1)CC(O)(Cn1cncn1)c1ccc(F)cc1F` (stereo unspecified), the MIC against Candida albicans [1] was less than 0.125 µg/mL; against Candida albicans [2], 0.25 µg/mL (≈ 0.477 µM); in the experiment on Cryptococcus neoformans, 32 µg/mL (≈ 61.1 µM); in the experiment on Candida parapsilosis, 1 µg/mL (≈ 1.91 µM); with Candida tropicalis, 2 µg/mL (≈ 3.82 µM); in the experiment on Trichophyton rubrum, 1 µg/mL (≈ 1.91 µM). The MIC was 0.25 µg/mL (≈ 0.477 µM) in the experiment on Kluyveromyces marxianus and more than 64 µg/mL in the experiment on Aspergillus fumigatus.

In the case of `CC(C)N(Cc1cn(C2CCCCC2)nn1)CC(O)(Cn1cncn1)c1ccc(F)cc1F` (stereo unspecified), the MIC is less than 0.125 µg/mL against Candida albicans [1]; 0.0625 µg/mL (≈ 0.136 µM) in the experiment on Candida albicans [2]; 16 µg/mL (≈ 34.8 µM) against Cryptococcus neoformans; 2 µg/mL (≈ 4.35 µM) against Candida parapsilosis; 0.5 µg/mL (≈ 1.09 µM) in the experiment with Candida tropicalis; 1 µg/mL (≈ 2.18 µM) in the experiment on Trichophyton rubrum. For the same compound, the MIC in the experiment on Kluyveromyces marxianus is 0.25 µg/mL (≈ 0.544 µM); against Aspergillus fumigatus, more than 64 µg/mL.

The term MIC denotes the lowest concentration found to suppress growth.
